Values belong to the compound of their own block, whether it stands above or below them. Calls of active or inactive are those of the source. The calls are words filed in the database; no cut-off is given here.
Legend:
[1] = target: Cyclin-dependent kinase 1/cyclin B1 (Homo sapiens, UniProt P06493); assay type: protein-complex assay
[2] = target: CDK2/Cyclin A2 (Homo sapiens, UniProt P24941); assay: Inhibition of CDK2/cyclin A2 (unknown origin) using FAM-labeled peptide and ATP as substrate preincubated for 10 mins followed by substrate addition by mobility shift assay; assay type: protein-complex assay
[3] = system: A2058; assay: Antiproliferative activity against human A2058 cells assessed as reduction in cell viability measured after 96 hrs by Celltiter-Glo luminescent assay; assay type: functional, cell-based; settings: A2058, 96 h
Method in brief: (§1)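 Cells in DMEM (A2058, MRC5) or RPMI 1640 (MV4-11), each with 10% fetal bovine serum and 1% penicillin/streptomycin. Cells were plated in 96-well plates and exposed to serially concentrated compound for 96 h, with DMSO as control. Viability was read by CellTiter-Glo luminescence and IC50 derived.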

[4] = target: CDK3/Cyclin E (Homo sapiens, UniProt Q00526); assay: Inhibition of CDK3/cyclin E1 (unknown origin) using FAM-labeled peptide and ATP as substrate preincubated for 10 mins followed by substrate addition by mobility shift assay; assay type: protein-complex assay
Method in brief: (§2)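 Mobility shift assay in 50 mM HEPES pH 7.5 with 0.0015% Brij-35. Kinase was added to serially diluted compound in 10% DMSO and held 10 min at room temperature. FAM-labeled peptide and ATP were then added and the mixture incubated at 28 °C for the specified time. Reactions were stopped with EDTA-containing buffer.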

[5] = target: CDK4/Cyclin D3 (Homo sapiens, UniProt P11802); assay: Inhibition of CDK4/cyclin D3 (unknown origin) using FAM-labeled peptide and ATP as substrate preincubated for 10 mins followed by substrate addition by mobility shift assay; assay type: protein-complex assay
Sequence of CDK4/Cyclin D3 (P11802 whole entry): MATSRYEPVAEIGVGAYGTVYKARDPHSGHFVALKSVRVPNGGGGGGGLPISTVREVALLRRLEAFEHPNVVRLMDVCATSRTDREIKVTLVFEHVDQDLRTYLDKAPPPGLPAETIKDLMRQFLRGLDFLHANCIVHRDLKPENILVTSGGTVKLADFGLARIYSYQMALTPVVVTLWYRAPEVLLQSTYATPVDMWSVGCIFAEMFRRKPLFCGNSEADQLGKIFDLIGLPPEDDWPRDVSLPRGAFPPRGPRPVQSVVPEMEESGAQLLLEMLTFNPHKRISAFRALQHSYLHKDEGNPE
Sequence of CDK4/Cyclin D3 (P30281 whole entry, further chain): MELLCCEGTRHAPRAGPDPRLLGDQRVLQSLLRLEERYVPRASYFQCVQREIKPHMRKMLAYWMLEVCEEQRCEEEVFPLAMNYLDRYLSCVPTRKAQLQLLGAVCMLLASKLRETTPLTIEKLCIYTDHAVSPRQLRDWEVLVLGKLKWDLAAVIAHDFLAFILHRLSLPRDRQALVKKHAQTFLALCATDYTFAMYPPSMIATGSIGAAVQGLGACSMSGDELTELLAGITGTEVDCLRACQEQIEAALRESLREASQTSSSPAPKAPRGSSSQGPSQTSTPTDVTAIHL

[6] = target: CDK6/cyclin D3 (Homo sapiens, UniProt Q00534); assay: Inhibition of CDK6/cyclin D3 (unknown origin) using FAM-labeled peptide and ATP as substrate preincubated for 10 mins followed by substrate addition by mobility shift assay; assay type: protein-complex assay
Sequence of CDK6/cyclin D3 (P30281 whole entry): as the sequence (P30281 whole entry, further chain) above
Sequence of CDK6/cyclin D3 (Q00534 whole entry): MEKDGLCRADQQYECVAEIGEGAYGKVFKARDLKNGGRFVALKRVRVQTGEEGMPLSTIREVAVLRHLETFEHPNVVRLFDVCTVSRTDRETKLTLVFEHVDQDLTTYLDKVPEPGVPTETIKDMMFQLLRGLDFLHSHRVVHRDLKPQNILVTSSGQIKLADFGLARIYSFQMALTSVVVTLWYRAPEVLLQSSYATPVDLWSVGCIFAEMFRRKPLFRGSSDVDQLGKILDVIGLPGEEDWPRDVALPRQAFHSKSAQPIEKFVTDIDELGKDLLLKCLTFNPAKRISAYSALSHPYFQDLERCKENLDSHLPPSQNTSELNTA
Method in brief: as §2

[7] = target: CDK7/Cyclin H/MNAT1 (Homo sapiens, UniProt P50613); assay: Inhibition of CDK7/cyclinH/MAT1 (unknown origin) using FAM-labeled peptide and ATP as substrate preincubated for 10 mins followed by substrate addition by mobility shift assay; assay type: protein-complex assay
Method in brief: as §2

[8] = target: CDK9/cyclin T1 (Homo sapiens, UniProt P50750); assay: Inhibition of CDK9/cyclin T1 (unknown origin) using FAM-labeled peptide and ATP as substrate preincubated for 10 mins followed by substrate addition by mobility shift assay; assay type: protein-complex assay
Sequence of CDK9/cyclin T1 (O60563 whole entry): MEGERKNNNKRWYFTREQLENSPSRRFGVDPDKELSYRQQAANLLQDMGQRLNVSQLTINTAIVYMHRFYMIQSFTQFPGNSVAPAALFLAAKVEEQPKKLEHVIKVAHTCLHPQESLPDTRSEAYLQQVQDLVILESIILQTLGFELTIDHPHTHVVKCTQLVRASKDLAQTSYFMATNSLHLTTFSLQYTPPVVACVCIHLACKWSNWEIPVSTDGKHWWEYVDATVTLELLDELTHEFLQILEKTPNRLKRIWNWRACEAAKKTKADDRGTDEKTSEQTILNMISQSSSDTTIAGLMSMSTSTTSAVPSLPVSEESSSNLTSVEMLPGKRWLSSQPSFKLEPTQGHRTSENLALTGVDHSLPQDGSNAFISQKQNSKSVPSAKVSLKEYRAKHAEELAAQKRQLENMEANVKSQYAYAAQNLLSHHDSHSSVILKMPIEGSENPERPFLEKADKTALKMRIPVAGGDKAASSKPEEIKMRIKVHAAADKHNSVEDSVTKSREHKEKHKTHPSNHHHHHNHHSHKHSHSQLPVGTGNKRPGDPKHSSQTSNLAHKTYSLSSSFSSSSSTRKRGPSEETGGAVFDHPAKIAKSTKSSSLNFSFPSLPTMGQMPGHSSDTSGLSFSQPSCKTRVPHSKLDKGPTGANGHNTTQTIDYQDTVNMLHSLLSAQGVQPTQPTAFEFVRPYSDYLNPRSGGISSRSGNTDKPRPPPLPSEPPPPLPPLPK
Sequence of CDK9/cyclin T1 (P50750 whole entry): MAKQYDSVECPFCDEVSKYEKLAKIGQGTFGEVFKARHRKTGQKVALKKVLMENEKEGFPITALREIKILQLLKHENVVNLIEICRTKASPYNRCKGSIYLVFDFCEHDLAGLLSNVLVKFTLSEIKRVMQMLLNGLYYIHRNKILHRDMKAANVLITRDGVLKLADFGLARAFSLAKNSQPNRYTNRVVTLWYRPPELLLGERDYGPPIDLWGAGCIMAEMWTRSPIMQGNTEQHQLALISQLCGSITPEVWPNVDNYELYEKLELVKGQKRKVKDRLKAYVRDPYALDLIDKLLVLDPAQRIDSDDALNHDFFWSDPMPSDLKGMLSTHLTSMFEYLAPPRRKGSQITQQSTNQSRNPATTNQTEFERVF

[9] = target: CDK12/Cyclin K (Homo sapiens, UniProt Q9NYV4); assay: Inhibition of CDK12/cyclin K (unknown origin) using FAM-labeled peptide and ATP as substrate preincubated for 10 mins followed by substrate addition by mobility shift assay; assay type: protein-complex assay
Sequence of CDK12/Cyclin K (O75909 whole entry): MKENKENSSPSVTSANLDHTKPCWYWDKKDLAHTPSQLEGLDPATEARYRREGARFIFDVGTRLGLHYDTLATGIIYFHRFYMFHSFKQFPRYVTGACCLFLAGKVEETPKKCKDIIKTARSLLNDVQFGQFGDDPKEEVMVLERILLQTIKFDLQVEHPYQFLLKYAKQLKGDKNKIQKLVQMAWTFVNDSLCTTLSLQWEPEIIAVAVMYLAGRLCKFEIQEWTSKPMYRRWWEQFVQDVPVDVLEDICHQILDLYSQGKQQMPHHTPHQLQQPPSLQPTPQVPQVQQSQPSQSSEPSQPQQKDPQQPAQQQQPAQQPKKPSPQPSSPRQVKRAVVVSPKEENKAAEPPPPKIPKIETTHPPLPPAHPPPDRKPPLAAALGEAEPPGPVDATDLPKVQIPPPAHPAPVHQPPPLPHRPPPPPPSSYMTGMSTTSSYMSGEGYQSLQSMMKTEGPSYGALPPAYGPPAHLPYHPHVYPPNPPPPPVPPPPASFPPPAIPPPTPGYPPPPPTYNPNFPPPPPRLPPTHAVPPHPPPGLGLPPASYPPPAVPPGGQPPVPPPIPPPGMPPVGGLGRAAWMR
Sequence of CDK12/Cyclin K (Q9NYV4 whole entry): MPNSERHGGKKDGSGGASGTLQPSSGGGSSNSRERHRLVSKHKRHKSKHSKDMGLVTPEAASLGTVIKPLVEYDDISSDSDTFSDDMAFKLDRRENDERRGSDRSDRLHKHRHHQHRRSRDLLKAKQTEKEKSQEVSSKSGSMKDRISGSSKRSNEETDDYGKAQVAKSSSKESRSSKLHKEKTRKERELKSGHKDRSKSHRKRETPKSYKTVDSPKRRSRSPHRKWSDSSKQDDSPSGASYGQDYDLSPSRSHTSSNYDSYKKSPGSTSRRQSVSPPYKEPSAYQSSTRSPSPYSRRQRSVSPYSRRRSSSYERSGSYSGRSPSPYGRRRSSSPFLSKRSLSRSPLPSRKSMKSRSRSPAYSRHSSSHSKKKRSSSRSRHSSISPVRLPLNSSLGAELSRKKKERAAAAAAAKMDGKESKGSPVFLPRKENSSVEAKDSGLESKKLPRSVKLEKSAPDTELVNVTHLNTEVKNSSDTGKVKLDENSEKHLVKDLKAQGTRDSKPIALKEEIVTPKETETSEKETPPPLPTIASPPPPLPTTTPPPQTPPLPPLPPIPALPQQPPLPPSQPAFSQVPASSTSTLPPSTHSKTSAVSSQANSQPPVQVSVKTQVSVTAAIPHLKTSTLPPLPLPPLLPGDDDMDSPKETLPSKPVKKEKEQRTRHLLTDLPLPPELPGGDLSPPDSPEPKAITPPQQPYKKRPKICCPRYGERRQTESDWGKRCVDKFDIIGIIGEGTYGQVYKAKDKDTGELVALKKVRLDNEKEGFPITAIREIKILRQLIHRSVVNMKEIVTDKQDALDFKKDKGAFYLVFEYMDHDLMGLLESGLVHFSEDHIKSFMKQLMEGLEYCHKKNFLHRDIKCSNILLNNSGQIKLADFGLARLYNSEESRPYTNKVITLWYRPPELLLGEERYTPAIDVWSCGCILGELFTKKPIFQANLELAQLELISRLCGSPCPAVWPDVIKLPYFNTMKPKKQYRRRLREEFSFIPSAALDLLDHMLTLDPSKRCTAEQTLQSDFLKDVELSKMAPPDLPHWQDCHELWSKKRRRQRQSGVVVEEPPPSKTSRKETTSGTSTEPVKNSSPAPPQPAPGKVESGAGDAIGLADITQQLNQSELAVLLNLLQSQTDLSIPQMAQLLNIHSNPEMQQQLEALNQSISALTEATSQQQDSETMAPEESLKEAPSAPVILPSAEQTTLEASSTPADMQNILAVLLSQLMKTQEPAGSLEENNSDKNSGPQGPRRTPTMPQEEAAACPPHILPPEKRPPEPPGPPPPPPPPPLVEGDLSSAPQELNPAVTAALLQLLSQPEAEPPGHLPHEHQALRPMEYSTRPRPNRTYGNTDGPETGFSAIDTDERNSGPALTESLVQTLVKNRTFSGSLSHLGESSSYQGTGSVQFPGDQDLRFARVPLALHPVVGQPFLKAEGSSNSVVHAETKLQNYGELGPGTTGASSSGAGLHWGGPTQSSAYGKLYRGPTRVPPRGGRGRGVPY
Method in brief: as §2

[10] = system: MV4-11; assay: Antiproliferative activity against human MV4-11 cells assessed as reduction in cell viability measured after 96 hrs by Celltiter-Glo luminescent assay; assay type: functional, cell-based; settings: MV4-11, 96 h
Method in brief: as §1

[11] = system: MRC5; assay: Cytotoxicity against human MRC5 cells assessed as reduction in cell viability measured after 96 hrs by Celltiter-Glo luminescent assay; assay type: cell-based; settings: MRC5, 96 h
Method in brief: as §1

[12] = Cytotoxicity against human LX2 cells assessed as inhibition of cell growth at 100 uM measured after 96 hrs by Celltiter-Glo luminescent assay; assay type: cell-based
Method in brief: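 LX2 cells grown in DMEM with 10% fetal bovine serum and 1% penicillin/streptomycin, plated in 96-well plates. They were treated with compound at […] or DMSO control for 96 h. Viability was read by CellTiter-Glo luminescence and expressed as percent inhibition.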

[13] = target: Cyclin-dependent kinase 2 (Homo sapiens) (UniProt P24941); assay: Inhibition of CDK2 in human MV4-11 cells assessed as reduction in Rb phosphorylation at Ser807/811 after 24 to 48 hrs by immunoblot analysis; assay type: cell-based; settings: dose 0.375-6 µM, time lower […], time upper 48.0 hrs
Method in brief: (§3)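 MV4-11 cells treated with compound for 24 h or 48 h. Lysates were separated on 8% or 10% SDS-PAGE and transferred to nitrocellulose. Membranes were immunoblotted for phospho-Rb Ser780, phospho-Rb Ser807/811 and total Rb, with β-actin as loading control. Detection used HRP secondary at 1:10,000 and ECL.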

[14] = target: Cyclin-dependent kinase 2 (Homo sapiens) (UniProt P24941); assay: Inhibition of CDK2 in human MV4-11 cells assessed as reduction in Rb phosphorylation at Ser807/811 at 0.375 to 6 uM by immunoblot analysis; assay type: cell-based; settings: dose 0.375-6 µM, time lower […], time upper 48.0 hrs, TDE = time-dependent effect
Method in brief: as §3

[15] = target: Cyclin-dependent kinase 2 (Homo sapiens) (UniProt P24941); assay: Inhibition of CDK2 in human MV4-11 cells assessed as reduction in Rb phosphorylation at Ser780 after 24 to 48 hrs by immunoblot analysis; assay type: cell-based; settings: dose 0.375-6 µM, time lower […], time upper 48.0 hrs
Method in brief: as §3

[16] = target: Cyclin-dependent kinase 2 (Homo sapiens) (UniProt P24941); assay: Inhibition of CDK2 in human MV4-11 cells assessed as reduction in Rb phosphorylation at Ser780 at 0.375 to 6 uM by immunoblot analysis; assay type: cell-based; settings: dose 0.375-6 µM, time lower […], time upper 48.0 hrs, TDE = time-dependent effect
Method in brief: as §3

[17] = target: Cyclin-dependent kinase 2 (Homo sapiens) (UniProt P24941); assay: Inhibition of CDK2 in human MV4-11 cells assessed as downregulation of Mcl-1 expression at 0.1875 to 3 uM after 24 hrs by immunoblot analysis; assay type: cell-based; settings: dose 0.1875-3 µM
Method in brief: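 MV4-11 cells exposed to compound for 24 h. Lysates were resolved by 8% or 10% SDS-PAGE and blotted to nitrocellulose. Blots were probed with anti-Mcl-1 overnight at 4 °C, then HRP secondary at 1:10,000. Bands were developed by ECL, with GAPDH as loading control.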

[18] = target: Cyclin-dependent kinase 2 (Homo sapiens) (UniProt P24941); assay: Inhibition of CDK2 in human A2058 cells assessed as downregulation of Mcl-1 expression at 0.1875 to 1.5 uM after 24 hrs by immunoblot analysis; assay type: cell-based; settings: dose 0.1875-1.5 µM
[19] = system: A2058; assay: Induction of cell cycle arrest in human A2058 cells assessed as accumulation at G1 phase at 0.2 uM after 24 hrs by propidium iodide/RNase staining based flow cytometric analysis (reference value: 48.05 %); assay type: functional
[20] = system: A2058; assay: Induction of cell cycle arrest in human A2058 cells assessed as accumulation at G2 phase at 0.2 uM after 24 hrs by propidium iodide/RNase staining based flow cytometric analysis (reference value: 21.19 %); assay type: functional
[21] = system: A2058; assay: Induction of cell cycle arrest in human A2058 cells assessed as accumulation at S phase at 0.2 uM after 24 hrs by propidium iodide/RNase staining based flow cytometric analysis (reference value: 30.76 %); assay type: functional
[22] = system: A2058; assay: Induction of cell cycle arrest in human A2058 cells assessed as accumulation at G1 phase at 0.4 uM after 24 hrs by propidium iodide/RNase staining based flow cytometric analysis (reference value: 48.05 %); assay type: functional
[23] = system: A2058; assay: Induction of cell cycle arrest in human A2058 cells assessed as accumulation at G2 phase at 0.4 uM after 24 hrs by propidium iodide/RNase staining based flow cytometric analysis (reference value: 21.19 %); assay type: functional
[24] = system: A2058; assay: Induction of cell cycle arrest in human A2058 cells assessed as accumulation at S phase at 0.4 uM after 24 hrs by propidium iodide/RNase staining based flow cytometric analysis (reference value: 30.76 %); assay type: functional
[25] = system: A2058; assay: Induction of apoptosis in human A2058 cells assessed as viable cells at 1 uM measured after 48 hrs by Annexin V-FITC/propidium iodide staining based flow cytometry (reference value: 94.6 %); assay type: functional; settings: read-out: Activity
[26] = system: A2058; assay: Induction of apoptosis in human A2058 cells assessed as early apoptotic cells at 1 uM measured after 48 hrs by Annexin V-FITC/propidium iodide staining based flow cytometry (reference value: 3.13 %); assay type: functional
[27] = system: A2058; assay: Induction of apoptosis in human A2058 cells assessed as late apoptotic cells at 1 uM measured after 48 hrs by Annexin V-FITC/propidium iodide staining based flow cytometry (reference value: 1.85 %); assay type: functional
[28] = system: A2058; assay: Induction of apoptosis in human A2058 cells assessed as necrotic cells at 1 uM measured after 48 hrs by Annexin V-FITC/propidium iodide staining based flow cytometry (reference value: 0.37 %); assay type: functional
[29] = system: A2058; assay: Induction of apoptosis in human A2058 cells assessed as viable cells at 0.4 uM measured after 48 hrs by Annexin V-FITC/propidium iodide staining based flow cytometry (reference value: 94.6 %); assay type: functional; settings: read-out: Activity
[30] = system: A2058; assay: Induction of apoptosis in human A2058 cells assessed as early apoptotic cells at 0.4 uM measured after 48 hrs by Annexin V-FITC/propidium iodide staining based flow cytometry (reference value: 3.13 %); assay type: functional
[31] = system: A2058; assay: Induction of apoptosis in human A2058 cells assessed as late apoptotic cells at 0.4 uM measured after 48 hrs by Annexin V-FITC/propidium iodide staining based flow cytometry (reference value: 1.85 %); assay type: functional
[32] = system: A2058; assay: Induction of apoptosis in human A2058 cells assessed as necrotic cells at 0.4 uM measured after 48 hrs by Annexin V-FITC/propidium iodide staining based flow cytometry (reference value: 0.37 %); assay type: functional
[33] = system: A2058; assay: Induction of apoptosis in human A2058 cells assessed as viable cells at 0.2 uM measured after 48 hrs by Annexin V-FITC/propidium iodide staining based flow cytometry (reference value: 94.6 %); assay type: functional; settings: read-out: Activity
[34] = system: A2058; assay: Induction of apoptosis in human A2058 cells assessed as early apoptotic cells at 0.2 uM measured after 48 hrs by Annexin V-FITC/propidium iodide staining based flow cytometry (reference value: 3.13 %); assay type: functional
[35] = system: A2058; assay: Induction of apoptosis in human A2058 cells assessed as late apoptotic cells at 0.2 uM measured after 48 hrs by Annexin V-FITC/propidium iodide staining based flow cytometry (reference value: 1.85 %); assay type: functional
[36] = system: A2058; assay: Induction of apoptosis in human A2058 cells assessed as necrotic cells at 0.2 uM measured after 48 hrs by Annexin V-FITC/propidium iodide staining based flow cytometry (reference value: 0.37 %); assay type: functional
[37] = system: A2058; assay: Induction of apoptosis in human A2058 cells assessed as upregulation of cleaved caspase-3 level after 24 hrs by immunoblot analysis; assay type: functional, cell-based; settings: dose 0.1875-1.5 µM
Method in brief: (§4)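 A2058 cells treated with compound for 24 h and lysed. Lysates were run on 8% or 10% SDS-PAGE and transferred to nitrocellulose, then blocked in 5% milk/TBST for 60 min. Blots were probed overnight at 4 °C for cleaved caspase-3 or cleaved PARP, then with HRP secondary at 1:10,000 for 1 h. Detection was by ECL, with tubulin as loading control.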

[38] = system: A2058; assay: Induction of apoptosis in human A2058 cells assessed as upregulation of cleaved PARP level after 24 hrs by immunoblot analysis; assay type: functional, cell-based; settings: dose 0.1875-1.5 µM
Method in brief: as §4

Sequence of Cyclin-dependent kinase 1/cyclin B1 (P06493 whole entry): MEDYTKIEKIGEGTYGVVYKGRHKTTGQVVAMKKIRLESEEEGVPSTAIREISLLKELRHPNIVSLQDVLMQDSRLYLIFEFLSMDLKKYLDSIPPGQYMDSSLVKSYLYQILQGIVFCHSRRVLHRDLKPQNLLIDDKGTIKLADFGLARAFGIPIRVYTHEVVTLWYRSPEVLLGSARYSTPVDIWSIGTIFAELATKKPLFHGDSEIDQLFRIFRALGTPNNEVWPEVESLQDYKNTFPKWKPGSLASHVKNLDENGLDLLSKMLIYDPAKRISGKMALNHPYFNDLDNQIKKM
Sequence of Cyclin-dependent kinase 1/cyclin B1 (P14635 whole entry, further chain): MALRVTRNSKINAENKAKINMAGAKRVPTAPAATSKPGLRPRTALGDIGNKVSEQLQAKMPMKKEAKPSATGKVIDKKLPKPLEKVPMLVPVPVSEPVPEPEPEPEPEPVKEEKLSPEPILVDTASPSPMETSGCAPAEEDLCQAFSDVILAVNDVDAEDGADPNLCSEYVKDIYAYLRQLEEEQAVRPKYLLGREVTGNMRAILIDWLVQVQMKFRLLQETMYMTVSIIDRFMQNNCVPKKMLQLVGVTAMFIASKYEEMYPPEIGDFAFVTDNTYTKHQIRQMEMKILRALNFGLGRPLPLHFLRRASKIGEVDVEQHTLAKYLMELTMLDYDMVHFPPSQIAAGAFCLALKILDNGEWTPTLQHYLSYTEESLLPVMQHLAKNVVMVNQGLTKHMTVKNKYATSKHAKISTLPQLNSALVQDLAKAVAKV

IC50 [1]: 1300 nM
IC50 [2]: 169 nM
SMILES: O=C(NCCCN1CCOCC1)c1ccc(F)c(-c2ccc(F)c(C(=O)Nc3c[nH]nc3C(=O)Nc3ccc(F)cc3)c2F)c1
IC50 [3]: 943 nM

IC50 [1]: 69 nM
IC50 [2]: 8 nM
SMILES: NC(=O)c1cccc(-c2ccc(F)c(C(=O)Nc3c[nH]nc3C(=O)Nc3ccc(F)cc3)c2F)c1
IC50 [3]: 1990 nM

IC50 [1]: 1020 nM
IC50 [2]: 58 nM
IC50 [4]: 113 nM
IC50 [5]: 3480 nM
IC50 [6]: > 18000 nM
IC50 [7]: > 18000 nM
IC50 [8]: 1120 nM
IC50 [9]: > 18000 nM
IC50 [10]: 252 nM
inhibition [13]: Dose-dependent effect
inhibition [14]: Tde
inhibition [15]: Dose-dependent effect
inhibition [16]: Tde
inhibition [17]: Active
inhibition [18]: Active
SMILES: NC(=O)c1ccc(-c2ccc(F)c(C(=O)Nc3c[nH]nc3C(=O)Nc3ccc(F)cc3)c2F)cn1
IC50 [3]: 295 nM
IC50 [11]: 54800 nM
inhibition at 96 h, 100 µM [12]: 32.5%
Activity [19]: 36.89%
Activity [20]: 21.76%
Activity [21]: 41.35%
Activity [22]: 48.05%
Activity [23]: 41.44%
Activity [24]: 39.82%
viability at 1 µM [25]: 23.7%
Activity [26]: 40%
Activity [27]: 28.6%
Activity [28]: 7.66%
viability at 0.4 µM [29]: 55.1%
Activity [30]: 21.7%
Activity [31]: 14.6%
Activity [32]: 8.32%
viability at 0.2 µM [33]: 87.3%
Activity [34]: 4.52%
Activity [35]: 4.75%
Activity [36]: 3.41%
Activity [37]: Dose-dependent effect
Activity [38]: Dose-dependent effect

IC50 [10]: 391 nM
SMILES: O=C(NC1CCNCC1)c1n[nH]cc1NC(=O)c1c(Cl)cccc1Cl [AT-7519]
IC50 [11]: 425 nM
inhibition at 96 h, 100 µM [12]: 39.4%

IC50 [1]: 537 nM
IC50 [2]: 76 nM
SMILES: O=C(Nc1ccc(F)cc1)c1n[nH]cc1NC(=O)c1c(F)ccc(-c2cccc(CO)c2)c1F

From ChEMBL document CHEMBL4732230, “Design, synthesis, and biological evaluation of 4-benzoylamino-1H-pyrazole-3-carboxamide derivatives as potent CDK2 inhibitors” (Eur J Med Chem, 2021)
